From ChEMBL document CHEMBL1151437, “Activity of a potent hepatitis C virus polymerase inhibitor in the chimpanzee model” (Antimicrob Agents Chemother, 2007)

What was measured:
Hepatitis C virus [1] = assay: Antiviral activity against HCV 1b strain N with NS5B polymerase C316Y mutation infected in chimpanzee measured on day 5; assay type: functional, organism-based, Hepacivirus hominis; conditions: genotype 1b strain N, 120 h
Hepatitis C virus [2] = assay: Drug resistance, ratio of EC50 for HCV 1a H77 with NS5B polymerase G554D mutation to EC50 for wild type HCV 1a H77 infected in chimpanzee measured on day 16; assay type: functional, Hepacivirus hominis, genotype 1a H77
Hepatitis C virus [3] = assay: Antiviral activity against HCV 1a H77 with NS5B polymerase G554D mutation infected in chimpanzee measured on day 16; assay type: functional, organism-based, Hepacivirus hominis; conditions: genotype 1a H77, 384 h
Hepatitis C virus [4] = assay: Drug resistance, ratio of EC50 for HCV 1b strain N with NS5B polymerase C316Y mutation to EC50 for wild type HCV 1b strain N infected in chimpanzee measured on day 28; assay type: functional, Hepacivirus hominis, genotype 1b strain N
Hepatitis C virus [5] = assay: Drug resistance, ratio of EC50 for HCV 1a H77 with NS5B polymerase G554D mutation to EC50 for wild type HCV 1a H77 infected in chimpanzee measured on day 2; assay type: functional, Hepacivirus hominis, genotype 1a H77
Hepatitis C virus [6] = assay: Antiviral activity against HCV 1b strain N with NS5B polymerase C316Y mutation infected in chimpanzee measured on day 2; assay type: functional, organism-based, Hepacivirus hominis; conditions: genotype 1b strain N, 48 h
Hepatitis C virus [7] = assay: Antiviral activity against HCV 1a H77 with NS5B polymerase Y448C mutation infected in chimpanzee measured on day 28; assay type: functional, organism-based, Hepacivirus hominis; conditions: genotype 1a H77, 672 h
Hepatitis C virus [8] = assay: Drug resistance, ratio of EC50 for HCV 1b strain N with NS5B polymerase C316Y mutation to EC50 for wild type HCV 1b strain N infected in chimpanzee measured on day 11; assay type: functional, Hepacivirus hominis, genotype 1b strain N
Hepatitis C virus [9] = assay: Antiviral activity against HCV 1a H77 with NS5B polymerase G554D mutation infected in chimpanzee measured on day 5; assay type: functional, organism-based, Hepacivirus hominis; conditions: genotype 1a H77, 120 h
Hepatitis C virus [10] = assay: Antiviral activity against wild type HCV 1b strain N infected in chimpanzee; assay type: functional, organism-based, Hepacivirus hominis; conditions: genotype 1b strain N
Hepatitis C virus [11] = assay: Drug resistance, ratio of EC50 for HCV 1b strain N with NS5B polymerase C316Y mutation to EC50 for wild type HCV 1b strain N infected in chimpanzee measured on day 5; assay type: functional, Hepacivirus hominis, genotype 1b strain N
Hepatitis C virus [12] = assay: Drug resistance, ratio of EC50 for HCV 1a H77 with NS5B polymerase G554D mutation to EC50 for wild type HCV 1a H77 infected in chimpanzee measured on day 5; assay type: functional, Hepacivirus hominis, genotype 1a H77
Hepatitis C virus [13] = assay: Antiviral activity against HCV 1a H77 with NS5B polymerase G554D mutation infected in chimpanzee measured on day 2; assay type: functional, organism-based, Hepacivirus hominis; conditions: genotype 1a H77, 48 h
Hepatitis C virus [14] = assay: Drug resistance, ratio of EC50 for HCV 1a H77 with NS5B polymerase Y448C mutation to EC50 for wild type HCV 1a H77 infected in chimpanzee measured on day 28; assay type: functional, Hepacivirus hominis, genotype 1a H77
Hepatitis C virus [15] = assay: Antiviral activity against HCV 1b strain N with NS5B polymerase C316Y mutation infected in chimpanzee measured on day 11; assay type: functional, organism-based, Hepacivirus hominis; conditions: genotype 1b strain N, 264 h
Hepatitis C virus [16] = assay: Drug resistance, ratio of EC50 for HCV 1b strain N with NS5B polymerase C316Y mutation to EC50 for wild type HCV 1b strain N infected in chimpanzee measured on day 2; assay type: functional, Hepacivirus hominis, genotype 1b strain N
Hepatitis C virus [17] = assay: Antiviral activity against HCV 1b strain N with NS5B polymerase C316Y mutation infected in chimpanzee measured on day 28; assay type: functional, organism-based, Hepacivirus hominis; conditions: genotype 1b strain N, 672 h
[18] = Cmax in HCV 1a H77 infected chimpanzee at 30 mg/kg, po BID for 14 days measured after 2 hrs of postdose; assay type: ADME, organism-based, Pan troglodytes; set-up: dose 30 mg/kg, route oral; conditions: in vivo
How it was run: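 Chimpanzees were dosed orally at 30 mg/kg BID for 14 days. Plasma drug was measured by LC-MS. For the genotype 1a animal, the value is the mean of three samples taken 2 h after the a.m. dose on days 2, 3 and 4.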

[19] = Half life in rat at 5 mg/kg, po; assay type: ADME, organism-based; set-up: dose 5 mg/kg, route oral; conditions: in vivo
How it was run: (§1)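 Rats, dogs and monkeys received one oral 5 mg/kg dose in polyethylene glycol 400. Serum was sampled at 0.3, 0.5, 1, 2, 4, 6, 9, 12 and 24 h. Plasma drug was extracted by acetonitrile protein precipitation with internal standard and quantified by LC-MS against spiked standards (peak-area ratio, linear regression). Limit of quantitation was about 20 ng/ml.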

Hepatitis C virus [20] = assay: Antiviral activity against HCV 1a H77 after 4 days by RT-PCR; assay type: functional, organism-based, Hepacivirus hominis; conditions: genotype 1a H77, 96 h
How it was run: (§2)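 Subgenomic replicon cells (genotype 1b strain N, or chimeric 1a H77/1b Con1) grown in DMEM with 10% FBS and 400 µg/ml G418. Next day, the medium was switched to 5% FBS with inhibitor in half-log dilutions. After 4 days, total RNA was extracted and replicon RNA copies were counted by TaqMan real-time RT-PCR. Potency came from the fall in copy number.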

[21] = Cmax in rat at 5 mg/kg, po; assay type: ADME, organism-based; set-up: dose 5 mg/kg, route oral; conditions: in vivo; how it was run: as §1
[22] = Inhibition of HCV 1a H77 NS5B polymerase by [3H]UTP incorporation assay; set-up: species or system Hepatitis C virus (isolate H77)
[23] = Oral bioavailability in rat at 5 mg/kg; assay type: ADME, organism-based; conditions: in vivo
[24] = Cmax in monkey at 5 mg/kg, po; assay type: ADME, organism-based, Macaca mulatta; set-up: dose 5 mg/kg, route oral; conditions: rhesus monkey, in vivo; how it was run: as §1
Hepatitis C virus [25] = assay: Antiviral activity against HCV 1b strain N infected in chimpanzee assessed as reduction in viral load at 30 mg/kg, po BID for 14 days measured on day 2 postdosing; assay type: functional, Hepacivirus hominis, genotype 1b strain N
How it was run: (§3)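 One chimpanzee infected with genotype 1a and one with genotype 1b were dosed orally with 30 mg/kg BID for 14 days. Serum viral load was measured by TaqMan quantitative RT-PCR. A pretreatment serum sample (day 0) served as the baseline.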

[26] = Tmax in rat at 5 mg/kg, po; assay type: ADME, organism-based; set-up: dose 5 mg/kg, route oral; conditions: in vivo; how it was run: as §1
Hepatitis C virus [27] = assay: Antiviral activity against HCV 1b strain N after 4 days by RT-PCR in presence of 40% human serum; assay type: functional, organism-based, Hepacivirus hominis; conditions: genotype 1b strain N, 96 h
How it was run: (§4)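 They were exposed for 4 days to half-log inhibitor dilutions in medium with 5% FBS plus 40% human serum, to assess protein binding. Replicon RNA copy number was then measured by TaqMan real-time RT-PCR on extracted total RNA.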

[28] = Oral bioavailability in dog at 5 mg/kg; assay type: ADME, organism-based, Canis lupus familiaris; conditions: in vivo
[29] = Oral bioavailability in monkey at 5 mg/kg; assay type: ADME, organism-based, Macaca mulatta; conditions: rhesus monkey, in vivo
[30] = AUC in rat at 5 mg/kg, po; assay type: ADME, organism-based; set-up: dose 5 mg/kg, route oral; conditions: plasma; how it was run: as §1
[31] = Half life in dog at 5 mg/kg, po; assay type: ADME, organism-based, Canis lupus familiaris; set-up: dose 5 mg/kg, route oral; conditions: in vivo; how it was run: as §1
[32] = Tmax in monkey at 5 mg/kg, po; assay type: ADME, organism-based, Macaca mulatta; set-up: dose 5 mg/kg, route oral; conditions: rhesus monkey, in vivo; how it was run: as §1
Hepatitis C virus [33] = assay: Inhibition of HCV 1b strain N NS5B polymerase by [3H]UTP incorporation assay; set-up: species or system Hepatitis C virus subtype 1b
Hepatitis C virus [34] = assay: Antiviral activity against HCV 1a H77 infected in chimpanzee assessed as reduction in viral load at 30 mg/kg, po BID for 14 days measured on day 2 postdosing; assay type: functional, Hepacivirus hominis, genotype 1a H77; how it was run: as §3
Hepatitis C virus [35] = assay: Ratio of EC50 for HCV 1a H77 in presence of 40% human serum to EC50 for HCV 1a H77 in absence of human serum; assay type: functional, Hepacivirus hominis, genotype 1a H77
How it was run: (§5)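 Cells carrying the subgenomic replicon (genotype 1b strain N, or chimeric 1a H77/1b Con1) were maintained in DMEM with 10% FBS and 400 µg/ml G418. The next day they were given medium with 5% FBS and half-log inhibitor dilutions, with or without 40% human serum, for 4 days. Replicon RNA copy number was measured by TaqMan RT-PCR.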

[36] = Cmax in HCV 1b strain N infected chimpanzee at 30 mg/kg, po BID for 14 days measured after 2 hrs of postdose; assay type: ADME, organism-based, Pan troglodytes; set-up: dose 30 mg/kg, route oral; conditions: in vivo
[37] = Half life in monkey at 5 mg/kg, po; assay type: ADME, organism-based, Macaca mulatta; set-up: dose 5 mg/kg, route oral; conditions: rhesus monkey, in vivo; how it was run: as §1
Hepatitis C virus [38] = assay: Ratio of EC50 for HCV 1b strain N in presence of 40% human serum to EC50 for HCV 1b strain N in absence of human serum; assay type: functional, Hepacivirus hominis, genotype 1b strain N; how it was run: as §5
[39] = AUC in monkey at 5 mg/kg, po; assay type: ADME, organism-based, Macaca mulatta; set-up: dose 5 mg/kg, route oral; conditions: rhesus monkey, plasma; how it was run: as §1
Hepatitis C virus [40] = assay: Antiviral activity against HCV 1a H77 after 4 days by RT-PCR in presence of 40% human serum; assay type: functional, organism-based, Hepacivirus hominis; conditions: genotype 1a H77, 96 h; how it was run: as §4
[41] = AUC in dog at 5 mg/kg, po; assay type: ADME, organism-based, Canis lupus familiaris; set-up: dose 5 mg/kg, route oral; conditions: plasma; how it was run: as §1
[42] = Tmax in dog at 5 mg/kg, po; assay type: ADME, organism-based, Canis lupus familiaris; set-up: dose 5 mg/kg, route oral; conditions: in vivo; how it was run: as §1
Hepatitis C virus [43] = assay: Antiviral activity against HCV 1b strain N after 4 days by RT-PCR; assay type: functional, organism-based, Hepacivirus hominis; conditions: genotype 1b strain N, 96 h; how it was run: as §2
[44] = Cmax in dog at 5 mg/kg, po; assay type: ADME, organism-based, Canis lupus familiaris; set-up: dose 5 mg/kg, route oral; conditions: in vivo; how it was run: as §1

COc1ccc2c(O[C@@H]3C[C@H]4C(=O)N[C@]5(C(=O)O)C[C@H]5/C=C\CCCCC[C@H](NC(=O)OC5CCCC5)C(=O)N4C3)cc(-c3csc(NC(C)C)n3)nc2c1 [CILUPREVIR]
EC50 (Hepatitis C virus [1]): 1.3 nM | fold change (FC) (Hepatitis C virus [2]): 0.9 | EC50 (Hepatitis C virus [3]): 2.8 nM | fold change (FC) (Hepatitis C virus [4]): 1 | fold change (FC) (Hepatitis C virus [5]): 0.9 | EC50 (Hepatitis C virus [6]): 1.3 nM | EC50 (Hepatitis C virus [7]): 3.3 nM | fold change (FC) (Hepatitis C virus [8]): 0.8 | EC50 (Hepatitis C virus [9]): 3.1 nM | EC50 (Hepatitis C virus [10]): 1.4 nM | fold change (FC) (Hepatitis C virus [11]): 1.1 | fold change (FC) (Hepatitis C virus [12]): 1 | EC50 (Hepatitis C virus [13]): 2.7 nM | fold change (FC) (Hepatitis C virus [14]): 1.1 | EC50 (Hepatitis C virus [15]): 1.1 nM | fold change (FC) (Hepatitis C virus [16]): 1 | EC50 (Hepatitis C virus [17]): 1.3 nM

CC(C)CC[C@@]1(C)C(=O)C(C2=NS(=O)(=O)c3cc(NS(C)(=O)=O)ccc3N2)=C(O)c2ccccc21
Cmax [18]: 5490 ng/mL | EC50 (Hepatitis C virus [1]): 1200 nM | half-life [19]: 7.6 h | EC50 (Hepatitis C virus [20]): 11 nM | fold change (FC) (Hepatitis C virus [2]): 3.9 | EC50 (Hepatitis C virus [3]): 13.8 nM | fold change (FC) (Hepatitis C virus [4]): 389 | Cmax [21]: 310 ng/mL | fold change (FC) (Hepatitis C virus [5]): 2.2 | IC50 [22]: 1.25 nM | EC50 (Hepatitis C virus [6]): 25 nM | bioavailability [23]: 62.7% | Cmax [24]: 520 ng/mL | log10cfu (Hepatitis C virus [25]): 2.5 /ml | EC50 (Hepatitis C virus [7]): 8.2 nM | Tmax [26]: 4.2 h | EC50 (Hepatitis C virus [27]): 42 nM | bioavailability [28]: 89.3% | bioavailability [29]: 15.2% | AUC [30]: 3300 ng·h/mL | fold change (FC) (Hepatitis C virus [8]): 2000 | EC50 (Hepatitis C virus [9]): 4.5 nM | half-life [31]: 10.7 h | Tmax [32]: 2.7 h | IC50 (Hepatitis C virus [33]): 0.33 nM | EC50 (Hepatitis C virus [10]): 0.9 nM | log10cfu (Hepatitis C virus [34]): 1.4 /ml | fold change (FC) (Hepatitis C virus [35]): 13 | Cmax [36]: 8590 ng/mL | half-life [37]: 1.9 h | fold change (FC) (Hepatitis C virus [11]): 1330 | fold change (FC) (Hepatitis C virus [12]): 1.3 | fold change (FC) (Hepatitis C virus [38]): 15 | AUC [39]: 1500 ng·h/mL | EC50 (Hepatitis C virus [13]): 7.7 nM | EC50 (Hepatitis C virus [40]): 143 nM | fold change (FC) (Hepatitis C virus [14]): 2.3 | AUC [41]: 10500 ng·h/mL | EC50 (Hepatitis C virus [15]): 1800 nM | fold change (FC) (Hepatitis C virus [16]): 28 | Tmax [42]: 0.4 h | EC50 (Hepatitis C virus [17]): 350 nM | EC50 (Hepatitis C virus [43]): 3 nM | Cmax [44]: 1940 ng/mL
